Results as given in ChEMBL document CHEMBL3351498, “Identification of key structural characteristics of Schisandra chinensis lignans involved in P-glycoprotein inhibition” (2014).

How the values were obtained:
[1] = Cell cycle arrest in human HL60/MDR cells assessed as accumulation at G1 phase at 25 uM after 48 hrs by flow cytometry (reference value: 59.0 %); format: functional, cell-based
Method in brief: (§1)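 HL60/MDR cells (about 5 × 10^5 cells/mL) exposed 48 h under standard culture to doxorubicin (0.2 and/or 0.02 μM) or lignan (25 μM) alone; DMSO-treated control. Cells fixed in 70% ethanol 30 min at room temperature, RNase A (17 μg/mL) 37 °C 30 min, PI (3 μg/mL) 10 min dark; DNA content by flow cytometry, FL3 (620 nm), 10 000–20 000 events.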

[2] = Cell cycle arrest in human HL60/MDR cells assessed as accumulation at S phase at 25 uM after 48 hrs by flow cytometry (reference value: 29.9 %); format: functional, cell-based; method in brief: as §1
[3] = Cell cycle arrest in human HL60/MDR cells assessed as accumulation at G2/M phase at 25 uM after 48 hrs by flow cytometry (reference value: 11.3 %); format: functional, cell-based; method in brief: as §1
[4] = Cytotoxicity against human HL60/MDR cells assessed as viable cells at 25 uM after 48 hrs by WST assay; format: functional; settings: for viability at 25 µM: Homo sapiens, HL60/MDR, 48 h, read-out: Activity
[5] = Potentiation of 0.6 uM doxorubicin-induced cytotoxicity in human HL60/MDR cells assessed as viable cells at 25 uM after 48 hrs by WST assay relative to control; format: functional
[6] = Potentiation of 0.02 uM doxorubicin-induced cytotoxicity in human HL60/MDR cells assessed as viable cells at 25 uM after 48 hrs by WST assay relative to control; format: functional
[7] = Potentiation of 0.2 uM doxorubicin-induced cytotoxicity in human HL60/MDR cells assessed as viable cells at 25 uM after 48 hrs by WST assay relative to control; format: functional
[8] = Cytotoxicity against human HL60/MDR cells assessed as viable cells at 0.6 uM after 48 hrs by WST assay; format: functional; settings: read-out: Activity
Method in brief: (§2)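 Doxorubicin-resistant HL60/MDR cells seeded at 5 × 10^4 cells/mL and held 48 h at 37 °C with doxorubicin (0.02, 0.2, 0.6 μM) alone or plus modulator (25 μM). WST-1 (1 mM) with 0.2 mM MMPM then added for 4 h; absorbance at 450 nm. Viability given as % of untreated cells; two independent experiments, each in triplicate.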

[9] = Cell cycle arrest in human HL60/MDR cells assessed as accumulation at G2/M phase at 0.2 uM after 48 hrs by flow cytometry (reference value: 11.3 %); format: functional, cell-based; method in brief: as §1
[10] = Cell cycle arrest in human HL60/MDR cells assessed as accumulation at G1 phase at 0.02 uM after 48 hrs by flow cytometry (reference value: 59.0 %); format: functional, cell-based; method in brief: as §1
[11] = Cell cycle arrest in human HL60/MDR cells assessed as accumulation at S phase at 0.2 uM after 48 hrs by flow cytometry (reference value: 29.9 %); format: functional, cell-based; method in brief: as §1
[12] = Cytotoxicity against human HL60/MDR cells assessed as viable cells at 0.2 uM after 48 hrs by WST assay; format: functional; settings: read-out: Activity; method in brief: as §2
[13] = Cytotoxicity against human HL60/MDR cells assessed as viable cells at 0.02 uM after 48 hrs by WST assay; format: functional; settings: read-out: Activity; method in brief: as §2
[14] = Cell cycle arrest in human HL60/MDR cells assessed as accumulation at G1 phase at 0.2 uM after 48 hrs by flow cytometry (reference value: 59.0 %); format: functional, cell-based; settings: in the assay text read “G2/M phase” for “G1 phase”; method in brief: as §1
[15] = Cell cycle arrest in human HL60/MDR cells assessed as accumulation at G2/M phase at 0.02 uM after 48 hrs by flow cytometry (reference value: 11.3 %); format: functional, cell-based; method in brief: as §1
[16] = Cell cycle arrest in human HL60/MDR cells assessed as accumulation at S phase at 0.02 uM after 48 hrs by flow cytometry (reference value: 29.9 %); format: functional, cell-based; method in brief: as §1
[17] = Potentiation of doxorubicin-induced cell cycle arrest in human HL60/MDR cells assessed as accumulation at G2/M phase at 25 uM after 48 hrs by flow cytometry (reference value: 59.0 %); format: functional
[18] = Potentiation of doxorubicin-induced cell cycle arrest in human HL60/MDR cells assessed as accumulation at S phase at 25 uM after 48 hrs by flow cytometry (reference value: 59.0 %); format: functional
[19] = Potentiation of doxorubicin-induced cell cycle arrest in human HL60/MDR cells assessed as accumulation at G1 phase at 25 uM after 48 hrs by flow cytometry (reference value: 59.0 %); format: functional

`COc1cc2c(c(OC)c1OC)-c1c(cc(OC)c(OC)c1OC)C[C@H](C)[C@H](C)C2` showed an Activity [1] of 57.3%, an Activity [2] of 30.5% and an Activity [3] of 12.1%.

`COc1cc2c(c(OC)c1OC)-c1c(cc3c(c1OC)OCO3)C[C@H](C)[C@H](C)C2` showed an Activity [1] of 64.8%, an Activity [2] of 26.4% and an Activity [3] of 8.8%.

`COc1cc2c(c(OC)c1OC)-c1c(cc3c(c1OC)OCO3)CC(C)C(C)C2` (racemic) [SCHISANDRIN B] gave a viability at 25 µM [4] of 88%, an Activity [5] of 36% and an Activity [6] of 117%. The Activity [7] was 41%.

In the case of `COc1cc2c(c(OC)c1OC)-c1c(cc(OC)c(OC)c1OC)C[C@H](C)[C@H](C)C2` (single isomer, unassigned; atropisomer 1) [SCHISANDRIN A], the Activity [4] was 144%, the Activity [5] was 39% and the Activity [6] was 108%. It also gave an Activity [7] of 48%.

`COc1cc2c(c(OC)c1OC)-c1c(cc3c(c1OC)OCO3)C[C@H](C)[C@H](C)C2` (single isomer, unassigned; atropisomer 1) [WUWEIZISU B] gave an Activity [4] of 102%, an Activity [5] of 38% and an Activity [6] of 94%. The Activity [7] was 66%.

For `COc1cc2c(c(OC)c1OC)-c1c(cc3c(c1OC)OCO3)C[C@@H](C)[C@@H](C)C2` (single isomer, unassigned; atropisomer 2) [KADSURANIN], the viability at 25 µM [4] was 106%, the Activity [5] was 81% and the Activity [6] was 100%. It also gave an Activity [7] of 97%.

Work on `COc1cccc2c1C(=O)c1c(O)c3c(c(O)c1C2=O)C[C@@](O)(C(=O)CO)C[C@@H]3O[C@H]1C[C@H](N)[C@H](O)[C@H](C)O1` [DOXORUBICIN] yielded a viability at 0.6 µM [8] of 91%, an Activity [9] of 52% and an Activity [10] of 55.8%. For the same compound, the Activity [11] was 11%, the viability at 0.2 µM [12] was 83% and the viability at 0.02 µM [13] was 109%. It also gave an Activity [14] of 36.9%, an Activity [15] of 16% and an Activity [16] of 28.3%.

`COc1cc2c(c(OC)c1OC)-c1c(cc(OC)c(OC)c1OC)C[C@H](C)[C@H](C)C2` [SCHISANDRIN A] gave an Activity [4] of 92%, an Activity [17] of 67.9% and an Activity [5] of 43%. The Activity [6] was 106%, the Activity [18] was 10.9% and the Activity [7] was 52%. For the same compound, the Activity [19] was 21.2%.

Work on `COc1cc2c(c(OC)c1OC)-c1c(cc3c(c1OC)OCO3)C[C@H](C)[C@H](C)C2` [WUWEIZISU B] yielded an Activity [4] of 128%, an Activity [17] of 36.9% and an Activity [5] of 39%. The Activity [6] was 121%, the Activity [18] was 22.7% and the Activity [7] was 42%. The Activity [19] was 40.4%.
